Screens (PubChem)
ATG4B inhibitor: blocks human ATG4B protease cleavage of LC3 substrate; actives 0.51% (n = 340,000); ATG4B cleavage of LC3-PLA2, NBD-HPC fluorescence, 1 h; Q9Y4P1; inhibition, % at 8.33 µM; AID 504462; in the data active = inhibition above about 40%
SIAE primary: blocks human sialic acid acetylesterase | Q9HAT2 | SIAE FP-Rh probe binding, fluorescence polarization | inhibition, % at 9.66 µM | actives 0.69% (n = 370,000) | AID 1053197;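 active = inhibition above a cutoff: mean of compounds within the control limits plus 3 SD of those, cut at about 17% in these data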
PRMT1 inh: PRMT1 (human) inhibition, primary screen. Q99873. inhibition, % at 2.79 µM. AID 652257. actives 1.3% (n = 370,000). recombinant PRMT1, activity-based probe fluorescence polarization;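 active = inhibition above about 21% made by adding two undisclosed values, limit read from the data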
TCR CD3 inh: inhibitors of human TCR-CD3 interaction. inhibition, % at 9.4 µM. TAMRA-labeled TCR probe fluorescence, biochemical. AID 651800. actives 0.37% (n = 360,000);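 note: recombinant mutant TCR 2C K166C tagged with TAMRA read by polarization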
ABHD4 inh: inhibitors of mouse ABHD4 | Q8VD66 | purified mABHD4, FP-Rh probe fluorescence polarization | inhibition, % at 8.92 µM | actives 0.54% (n = 370,000);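 active = inhibition exceeding the mean over every tested compound plus 3 SD, cut at about 30% in these data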
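Test system: mouse ABHD4 enzyme, wild type. Reagent: FP-Rh fluorescent activity-based probe, added after compound pre-incubation. Timing: pre-incubation 45 min, probe exposure 60 min, at 25 °C. Technique: FP readout, ex 525 nm / em 598 nm. Benchmarks: high control S159A mutant with DMSO, low control median of compound wells.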
HTRA1 inhibitor: blocks human HTRA1 serine peptidase. Q92743. recombinant HTRA1, FP-rhodamine activity-based probe, fluorescence polarization. inhibition, % at 5.96 µM. actives 0.5% (n = 340,000); in the data active = inhibition above about 36%
Target sequence (Q92743 whole entry, looked up): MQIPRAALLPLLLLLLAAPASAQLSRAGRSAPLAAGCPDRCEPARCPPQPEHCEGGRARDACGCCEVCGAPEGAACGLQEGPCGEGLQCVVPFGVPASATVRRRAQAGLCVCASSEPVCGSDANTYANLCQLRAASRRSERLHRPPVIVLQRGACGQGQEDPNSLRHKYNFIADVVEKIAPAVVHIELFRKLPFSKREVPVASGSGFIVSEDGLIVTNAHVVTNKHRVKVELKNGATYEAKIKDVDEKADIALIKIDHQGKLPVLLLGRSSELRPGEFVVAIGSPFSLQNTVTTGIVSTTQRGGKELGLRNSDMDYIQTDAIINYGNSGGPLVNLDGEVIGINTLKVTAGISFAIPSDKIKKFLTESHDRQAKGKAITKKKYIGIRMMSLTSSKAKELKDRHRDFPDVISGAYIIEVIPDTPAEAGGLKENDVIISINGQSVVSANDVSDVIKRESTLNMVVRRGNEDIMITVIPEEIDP
BSA probe FL: BSA probe counter-screen for TCR-CD3 inhibitors; shares compounds with TCR CD3 inh; TAMRA-labeled BSA probe fluorescence counterscreen; inhibition, % at 9.4 µM; actives 10% (n = 1,200); AID 652035; in the data active = inhibition above about 23%
TCR-CD3 inh conf: TCR-CD3 interaction inhibition, confirmation. shares compounds with TCR CD3 inh. TAMRA-labeled TCR probe fluorescence binding assay. inhibition, % at 9.4 µM. actives 48% (n = 1,200). AID 652036
Hits are given with their value; n = inactive; x = no result given; ! = not active in a repeat. Sampled rows, rich in hits. Any-hit rate of the full collection: about 2.9%. Cut-off read from the data, not from the text of the source, unless noted: active = inhibition above about 19%; inactive = the rest.

SMILES	ATG4B inhibitor	SIAE primary	PRMT1 inh	TCR CD3 inh	ABHD4 inh	HTRA1 inhibitor	BSA probe FL	TCR-CD3 inh conf
CN(c1ccccc1)S(=O)(=O)c1ccc(Cl)c(C(=O)Nc2ccc(-c3nc4ccccc4[nH]3)cc2)c1	n	n	n	60	n	n	27	54
O=c1/c(=C/c2ccco2)sc2n1CN(c1cccc(Br)c1)CN=2	n	n	n	n	n	n	x	x
O=C(CCN1C(=O)/C(=C\c2cccs2)SC1=S)Nc1ccc(C(=O)O)cc1	n	n	n	n	n	n	x	x
C[C@H](CO)N1C[C@H](C)[C@@H](CN(C)S(=O)(=O)c2ccccc2)Oc2ccc(NC(=O)Nc3ccc(C(F)(F)F)cc3)cc2C1=O	n	n	n	28.1	n	n	n	n
Cc1nc2ccccc2c(=O)n1/N=C/c1c(O)ccc2ccccc12	n	n	n	23.6	n	n	n	n
Cc1ccc(C(=O)/C=C/NNC(=O)c2ccccc2O)cc1	n	n	n	19.0	n	n	n	n
CN1OC[C@@H]2CN(Cc3ccccc3)[C@H](c3cccc(-c4ccc(C#N)cc4)c3)C[C@@H]21	n	n	n	24.0	n	n	n	n
Clc1ccc([C@H]2OC[C@@]3(CNCc4ccccc4)CS[C@H](c4ccc(Cl)cc4)N23)cc1	x	n	n	x	n	x	x	x
O=C(NCc1ccco1)C1CCCN(S(=O)(=O)c2ccccc2[N+](=O)[O-])C1 (centres undefined)	x	n	n	x	n	x	x	x
O=C(Nc1ccc(OC(F)(F)F)cc1)Nc1nc2ncccn2c1-c1ccc(C(F)(F)F)cc1	x	n	n	x	n	x	x	x
O=C(CSc1nc2cc(Cl)ccc2c(=O)n1Cc1ccco1)Nc1ccc(S(=O)(=O)N2CCOCC2)cc1	n	n	n	19.9	n	n	n	25.8
COc1ccc(C(=O)Nc2nnc(CC(=O)N/N=C/c3ccc(O)cc3O)s2)cc1	x	n	n	23.4	n	n	n	35.4
Oc1cc(O)cc(C=Cc2ccc(O)c(O)c2)c1	x	n	n	21	n	x	n	n
O=C(CNC(=O)c1ccccc1Br)N/N=C\c1cc([N+](=O)[O-])cc(Br)c1O	n	n	n	69	n	n	n	61
COC(=O)c1cccc(Cn2ccc3ccc(-c4ccc5ccn(C(=O)C6CC6)c5c4)cc32)c1	x	n	n	x	n	x	x	x
O=C(CCCCn1c(=O)[nH]c2ccsc2c1=O)NCCc1ccccc1	n	n	n	n	n	n	x	x
CCc1ccc(/C=C/C(=O)C2C(=O)c3ccccc3C2=O)cc1	n	n	n	n	n	n	x	x
COc1ccccc1C1CC(c2cccs2)=NN1C(=O)CCC(=O)O (centres undefined)	n	n	n	n	n	n	x	x
Cc1nn(CC(=O)NC(=O)NC2CCCC(C)C2C)c(=O)c(C#N)c1C (centres undefined)	n	n	n	23.6	n	n	n	n
CC1=NN(C(=O)c2ccccc2Br)C(O)(c2ccc(Cl)cc2)C1 (centres undefined)	n	n	n	27.6	n	n	n	n
C=Cc1c(C)c2cc3[nH]c(cc4nc(cc5nc(cc1[nH]2)C(C)=C5CCC(=O)O)C(CCC(=O)O)=C4C)c(C)c3C=C	48!	75	27	37	70	69	n	19
C[C@H]1C2CC(OC(=O)NCc3ccc(Cl)cc3)C(C2)[C@H]2CCCCN21 (some centres undefined)	x	n	n	x	n	x	x	x
CCc1nnc2n1N=C(c1ccc(Cl)cc1)CS2	n	n	n	n	n	n	x	x
Cc1ccc(S(=O)(=O)N(C)c2ccc(OCC(=O)Nc3nc4ccccc4s3)cc2)cc1	n	n	n	21	n	n	n	n
CCN(CC)C(=O)CC[C@H]1CC[C@]2(CCCN(C(=O)c3ccccc3)C2)O1	x	n	n	x	n	x	x	x
O=C(CP(=O)(c1ccccc1)c1ccccc1)N/N=C/c1cc(Br)cc(Br)c1O	n	n	n	50	n	n	n	51
Cc1n[nH]c(=S)n1/N=C/c1c(O)ccc2ccccc12	n	n	n	30.1	n	n	n	n
COc1ccccc1NC(=O)Nc1nc(C(N)C2CCCCC2)cs1 (centres undefined)	x	n	n	n	n	x	x	x
O=C(N/N=C/c1cccc([N+](=O)[O-])c1O)C(O)(c1ccccc1)c1ccccc1	n	n	n	28	n	n	n	26
